Assay outcomes from PubChem.
The list is not random: actives were taken first. Their share in the collection is about 1%.
TLR4-MyD88 BLA – TLR4-MyD88 interaction inhibition in cells; O00206+Q99836; HeLa CL3-4 TLR4/MyD88 BLA complementation, FRET ratio; inhibition, % at 8.4 µM; 200,000 compounds, 0.18% hits; AID 861; in the data active means inhibition above about 25%
Target sequence (O00206 whole entry, looked up): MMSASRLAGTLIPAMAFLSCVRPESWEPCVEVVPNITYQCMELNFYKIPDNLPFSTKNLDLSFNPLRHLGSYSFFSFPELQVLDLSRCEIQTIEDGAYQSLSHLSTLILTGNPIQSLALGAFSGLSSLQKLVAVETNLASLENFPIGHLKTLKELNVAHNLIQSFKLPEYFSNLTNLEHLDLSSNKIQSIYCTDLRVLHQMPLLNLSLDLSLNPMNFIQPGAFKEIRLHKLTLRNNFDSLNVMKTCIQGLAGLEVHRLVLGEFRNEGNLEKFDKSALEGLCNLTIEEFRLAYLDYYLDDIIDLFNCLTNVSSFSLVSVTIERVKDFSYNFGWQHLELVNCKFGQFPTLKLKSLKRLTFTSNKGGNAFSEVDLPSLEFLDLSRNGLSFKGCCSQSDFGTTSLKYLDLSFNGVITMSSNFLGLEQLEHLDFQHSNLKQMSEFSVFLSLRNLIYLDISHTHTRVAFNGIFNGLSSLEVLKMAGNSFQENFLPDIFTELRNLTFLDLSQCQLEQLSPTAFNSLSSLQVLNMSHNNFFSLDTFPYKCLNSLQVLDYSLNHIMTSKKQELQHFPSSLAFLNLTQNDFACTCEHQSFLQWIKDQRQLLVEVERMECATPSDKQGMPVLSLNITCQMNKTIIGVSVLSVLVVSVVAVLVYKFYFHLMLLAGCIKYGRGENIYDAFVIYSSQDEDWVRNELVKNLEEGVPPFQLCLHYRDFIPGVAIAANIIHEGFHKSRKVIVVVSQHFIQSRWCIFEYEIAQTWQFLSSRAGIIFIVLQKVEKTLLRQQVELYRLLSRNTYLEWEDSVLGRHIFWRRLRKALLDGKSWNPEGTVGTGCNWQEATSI
Target sequence (Q99836 whole entry, looked up): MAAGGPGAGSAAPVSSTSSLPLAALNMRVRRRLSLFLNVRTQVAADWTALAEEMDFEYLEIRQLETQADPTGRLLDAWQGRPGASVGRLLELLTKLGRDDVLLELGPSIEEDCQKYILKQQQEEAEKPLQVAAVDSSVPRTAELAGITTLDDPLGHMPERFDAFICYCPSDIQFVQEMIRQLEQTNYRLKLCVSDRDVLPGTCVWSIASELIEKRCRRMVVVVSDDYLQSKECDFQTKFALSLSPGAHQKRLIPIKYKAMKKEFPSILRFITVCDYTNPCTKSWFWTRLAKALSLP
Hsp70 act – Hsp70 transcriptional activation, primary screen. 200,000 compounds, 0.04% hits. activation, % at 10 µM. HeLa Hsp70 promoter luciferase reporter, luminescence; scaled: vehicle 0, proteasome-inhibitor control 100%;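 active means activation above the mean across all tested compounds plus 3 SD, cutoff set per campaign, cut at about 5.5% in these data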
TLR9-MyD88 block – TLR9-MyD88 interaction inhibition. Q9NR96+Q99836. CHO BLA complementation TLR9-MyD88, CCF4 FRET ratio. inhibition, % at 4.98 µM. 340,000 compounds, 0.21% hits. AID 504734;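 active means inhibition above the mean over all tested compounds plus 3 SD, cut at about 21% in these data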
NOD2-RIPK2 inh – blocks binding of human NOD2 to RIPK2; O43353; CHO BLA complementation NOD2-RIPK2, CCF4 ratio; inhibition, % at 4.98 µM; 360,000 compounds, 0.38% hits; AID 624267; in the data active means inhibition above about 21%
MT stabilizer – microtubule stabilization, imaging screen. HeLa tubulin immunostaining HCS, 24 h; share of cells brighter than vehicle mean+2SD. % tubulin-high responders, % at 10 µM. 200,000 compounds, 0.83% hits;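 active means plate Z-score above 3 for both tubulin-high and condensed-nucleus cell shares, with cell loss under 80%, at 10 µM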;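 further: anti alpha tubulin signal scored within the nucleus-defined area of each cell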
bCat nuc transl – alters nuclear translocation of beta-catenin in HeLa cells | 190,000 compounds, 0.3% hits | nuclear translocation activity, % at 5 µM | immunofluorescence imaging | AID 1665;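 active means nuclear translocation activity above 50% at 5 µM, with a well cell count of 50 or more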;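 further: per-cell ratio of nuclear to cytoplasmic median beta-catenin stain intensity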
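Technique: fluorescence imaging of beta-catenin antibody stain plus DAPI / Material: human HeLa cell line / Incubation: compound treatment 24 h, 37°C, 5% CO2 / Read-out basis: % activation of per-cell nuclear versus cytoplasmic median beta-catenin signal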
TLR9-MyD88 cf – confirmation of human TLR9-MyD88 binding inhibitors; inhibition, % at 4.98 µM; shares compounds with TLR9-MyD88 block; CHO TLR9/MyD88 BLA complementation, CCF4 FRET ratio; 680 compounds, 51% hits;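 active means mean inhibition across three repeats above about 21% taken from the earlier screen, limit read from the data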;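 further: blue over green emission ratio reports constitutive TLR9 MyD88 association via BLA complementation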
BLA counter-1 – non-selective beta-lactamase inhibitors in TLR9-MyD88 counter-screen; AID 540251; inhibition, % at 4.98 µM; CHO-BLA cells, CCF4 FRET ratio, BLA reporter; shares compounds with TLR9-MyD88 block; 680 compounds, 7% hits;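 active means mean inhibition above a 50% cutoff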;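 further: counterscreen of TLR9-MyD88 hits on CMV-driven BLA in CHO-K1 cells; higher means less blue over green ratio so more BLA blockade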
TLR9 CHO tox – counter-screen for TLR9-MyD88 inhibitors: cytotoxicity in CHO cells | shares compounds with TLR9-MyD88 block | luminescence | inhibition, % at 4.98 µM | 680 compounds, 39% hits | AID 588336; in the data active means inhibition above about 11%
NOD2 RIPK2 conf – NOD2-RIPK2 interaction inhibition confirmed. shares compounds with NOD2-RIPK2 inh. inhibition, % at 4.98 µM. 1,200 compounds, 70% hits. CHO cells, NOD2-RIPK2 BLA complementation, CCF4 FRET;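 active means mean inhibition across replicates above a set limit taken from the earlier primary screen, cut at about 21% in these data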
BLA counter-2 – NOD2-RIPK2 counterscreen BLA reporter activity. inhibition, % at 4.98 µM. CHO BLA reporter, CCF4 FRET ratio. 1,200 compounds, 57% hits. shares compounds with NOD2-RIPK2 inh;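 active means mean inhibition above the low-control mean inhibition plus three low-control SD, cut at about 11% in these data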
Of the large screens only hits and unclear results are named; the others gave an inactive call (follow-up assays come after a bar, where shown).

CN(C)N1C(N)=C(C#N)C(c2ccccc2)C2=C1CC(C)(C)CC2=O (stereo unspecified)	none (no result: TLR4-MyD88 BLA, Hsp70 act, MT stabilizer, bCat nuc transl)
CC(C)Oc1ccc(S(=O)(=O)N2CCCCC2)cc1NC(=O)C1=NN(c2ccccc2)C(=O)CC1	none (no result: TLR4-MyD88 BLA, Hsp70 act, MT stabilizer, bCat nuc transl)
CC(=O)Nc1ccc(-c2ccnc3c2CC(C(=O)NCCC(F)(F)F)O3)cc1 (stereo unspecified)	none (no result: TLR4-MyD88 BLA, Hsp70 act, TLR9-MyD88 block, MT stabilizer, bCat nuc transl)
CC(C)n1ncc2c(C(=O)NCCc3ccc(S(N)(=O)=O)cc3)cc(C3CC3)nc21	none (no result: TLR4-MyD88 BLA, Hsp70 act, MT stabilizer, bCat nuc transl)
Cc1ccc(C2=CC(c3ccccc3)n3ncnc3N2)cc1 (stereo unspecified)	TLR9-MyD88 block 41, NOD2-RIPK2 inh 52 (no result: TLR4-MyD88 BLA, Hsp70 act, MT stabilizer, bCat nuc transl) | TLR9-MyD88 cf inactive | BLA counter-1 inactive | TLR9 CHO tox inactive | NOD2 RIPK2 conf inactive | BLA counter-2 21
COc1ccc(-n2c(=O)c(CCC(=O)N3CCC(C)CC3)nc3ccccc32)cc1	none (no result: TLR4-MyD88 BLA, Hsp70 act, MT stabilizer, bCat nuc transl)
O=C(O)c1cc(=O)[nH]c2ccccc12	none (no result: TLR4-MyD88 BLA, Hsp70 act, MT stabilizer, bCat nuc transl)
Cc1ccc(C2C=C(c3ccc4c(c3)OCO4)Nc3ncnn32)cc1 (stereo unspecified)	TLR9-MyD88 block 31, NOD2-RIPK2 inh 42 (no result: bCat nuc transl) | TLR9-MyD88 cf inactive | BLA counter-1 inactive | TLR9 CHO tox inactive | NOD2 RIPK2 conf 34 | BLA counter-2 42
COc1cc2c3nnc(-c4ccc(F)cc4)c-3cn(Cc3ccc(F)cc3)c2cc1OC	TLR9-MyD88 block 24, NOD2-RIPK2 inh 56 (no result: bCat nuc transl) | TLR9-MyD88 cf inactive | BLA counter-1 inactive | TLR9 CHO tox inactive | NOD2 RIPK2 conf 61 | BLA counter-2 64
c1cc(SC2CCCCC2)cc(-c2nc3cnccn3c2NC2CCCCC2)c1	TLR9-MyD88 block 33, NOD2-RIPK2 inh 33 (no result: TLR4-MyD88 BLA, Hsp70 act, MT stabilizer, bCat nuc transl) | TLR9-MyD88 cf 33 | BLA counter-1 inactive | TLR9 CHO tox inactive | NOD2 RIPK2 conf 52 | BLA counter-2 66
CC(=O)Nc1ccc2c(c1)Cc1cc(N3C(=O)C=CC3=O)ccc1-2	TLR9-MyD88 block 33, NOD2-RIPK2 inh 33 (no result: TLR4-MyD88 BLA, Hsp70 act, MT stabilizer, bCat nuc transl) | TLR9-MyD88 cf 56 | BLA counter-1 inactive | TLR9 CHO tox 99 | NOD2 RIPK2 conf 85 | BLA counter-2 30
CC[C@@]1(O)C(=O)OCc2c1cc1n(c2=O)Cc2cc3c(CN(C)C)c(O)ccc3nc2-1	TLR9-MyD88 block 54, NOD2-RIPK2 inh 72 (no result: TLR4-MyD88 BLA, Hsp70 act, MT stabilizer, bCat nuc transl) | TLR9-MyD88 cf 49 | BLA counter-1 52 | TLR9 CHO tox 60 | NOD2 RIPK2 conf 81 | BLA counter-2 78
O=[N+]([O-])c1c(Nc2cccc(O)c2)cc(Cl)c2nonc12	TLR9-MyD88 block 46, NOD2-RIPK2 inh 98 (no result: TLR4-MyD88 BLA, Hsp70 act, MT stabilizer, bCat nuc transl) | TLR9-MyD88 cf 61 | BLA counter-1 inactive | TLR9 CHO tox 98 | NOD2 RIPK2 conf 108 | BLA counter-2 29
C=CCn1c(Sc2ncc([N+](=O)[O-])s2)n[nH]c1=O	TLR9-MyD88 block 32, NOD2-RIPK2 inh 63 (no result: TLR4-MyD88 BLA, Hsp70 act, MT stabilizer) | TLR9-MyD88 cf 44 | BLA counter-1 inactive | TLR9 CHO tox 99 | NOD2 RIPK2 conf 77 | BLA counter-2 15
CCn1c(NCc2ccccc2NS(=O)(=O)c2ccc(C)cc2)nc2ccccc21	none
C[C@H](CO)N1C[C@H](C)[C@@H](CN(C)Cc2ccc(C(=O)Nc3ccccc3N)cc2)Oc2c(NC(=O)C3CCCCC3)cccc2C1=O	none (no result: TLR4-MyD88 BLA, Hsp70 act, MT stabilizer, bCat nuc transl)
CNc1cncc(-c2ccc(OCCCN(C)C)nc2)n1	none (no result: TLR4-MyD88 BLA, Hsp70 act, TLR9-MyD88 block, MT stabilizer, bCat nuc transl)
COCCNC(=O)C1CCCN(C(=O)c2ccc3ccccc3n2)CC1 (stereo unspecified)	none (no result: TLR4-MyD88 BLA, Hsp70 act, TLR9-MyD88 block, MT stabilizer, bCat nuc transl)
Nc1ccc2c3c(cccc13)-c1ccccc1-2	TLR9-MyD88 block 62, NOD2-RIPK2 inh 67 (no result: TLR4-MyD88 BLA, Hsp70 act, MT stabilizer, bCat nuc transl) | TLR9-MyD88 cf 58 | BLA counter-1 54 | TLR9 CHO tox inactive | NOD2 RIPK2 conf 74 | BLA counter-2 81
